High-throughput results from PubChem.
Sampled rows, rich in hits. Any-hit rate of the full collection: about 1%.
DNA FID counter = counter-screen for HCV NS3 helicase inhibitors: DNA intercalator displacement | DNA fluorescent intercalator displacement, fluorescence | inhibition, % at 7.9 µM | 290,000 tested, 0.17% active | AID 1845; in the data active = inhibition above about 37%;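 also: 0% = vehicle and 100% = reference compound; higher means more ethidium bromide displaced from hairpin DNA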
IMP-1 inh-1 = blocks Pseudomonas aeruginosa IMP-1 metallo-beta-lactamase | 290,000 tested, 0.45% active | purified IMP-1, nitrocefin hydrolysis, epi-absorbance fluorescence | inhibition, % at 5.6 µM;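 active = inhibition above the mean plus 3 SD of all compounds in the same screening run, cut at about 4.5% in these data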;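 also: 0% = IMP-1 with DMSO and 100% = DMSO wells lacking enzyme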
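System: Purified recombinant IMP-1 metallo-beta-lactamase enzyme | Measured by: Fluorescence quenching readout, ex 480/em 530 nm | Replication: Singlicate | Incubation: 15 min preincubation plus 25 min reaction at 25 °C | Evaluation: Percent inhibition from optical density relative to buffer-blank wells | Benchmarks: DMSO with and without IMP-1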
VIM-2 inh = blocks Pseudomonas aeruginosa VIM-2 metallo-beta-lactamase | purified VIM-2, nitrocefin hydrolysis, epi-absorbance fluorescence | inhibition, % at 5.6 µM | 290,000 tested, 0.89% active | AID 1527;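 active = inhibition above the mean of all tested compounds plus 3 SD, cutoff set per screening run, cut at about 7.5% in these data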;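 also: red hydrolysis product quenches plate fluorescence so inhibitors raise well fluorescence; 0% = enzyme with DMSO and 100% = DMSO without enzyme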
PvdQ acylase = P. aeruginosa PvdQ acylase inhibition; inhibition, % at 10 µM; purified PvdQ acylase, fluorescence plate reader; AID 488965; 340,000 tested, 0.063% active; in the data active = inhibition above about 30%, passing the limit was not always enough;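 also: 0% = vehicle neutral wells and 100% = reference inhibitor wells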
RAD54 inh = RAD54 (human) branch migration inhibition; Q92698; inhibition, % at 10.4 µM; RAD54 Holliday junction branch migration, FAM/BHQ fluorescence; AID 602329; 360,000 tested, 0.14% active;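 active = mean normalized replicate activity at least 40 and at least half of replicates scoring 40 or more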;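 also: 0% = median of neutral control wells and 100% = median of positive control wells; inhibitors cause a drop in the FAM fluorescence signal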
IMP-1 inh-2 = blocks IMP-1 metallo-beta-lactamase in VIM-2 selectivity screen | shares compounds with VIM-2 inh | purified IMP-1, nitrocefin hydrolysis, epi-absorbance fluorescence | inhibition, % at 5.6 µM | 1,300 tested, under 10 active; call rule not given here;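 also: 0% = enzyme with vehicle and 100% = vehicle without enzyme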
VIM-2 FRET inh = VIM-2 FRET inhibition, artifact counter-screen; inhibition, % at 5.6 µM; purified VIM-2, CCF2 FRET substrate hydrolysis; AID 1857; shares compounds with VIM-2 inh; 1,300 tested, 23% active;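 active = inhibition above the mean of all tested compounds plus 3 SD, cut at about 19% in these data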;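 also: 0% = VIM-2 plus DMSO and 100% = no enzyme wells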
TEM-1 inh = blocks E. coli TEM-1 beta-lactamase in VIM-2 selectivity screen; inhibition, % at 5.6 µM; AID 1866; 1,300 tested, 3% active; Purified TEM-1, nitrocefin hydrolysis, epi-absorbance fluorescence; shares compounds with VIM-2 inh;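 active = inhibition above that campaign's mean inhibition plus 3 SD, cut at about 0.46% in these data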;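 also: 0% = TEM-1 with DMSO and 100% = TEM-1 with 100 µM potassium clavulanate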
Target sequence (P62593 whole entry, looked up): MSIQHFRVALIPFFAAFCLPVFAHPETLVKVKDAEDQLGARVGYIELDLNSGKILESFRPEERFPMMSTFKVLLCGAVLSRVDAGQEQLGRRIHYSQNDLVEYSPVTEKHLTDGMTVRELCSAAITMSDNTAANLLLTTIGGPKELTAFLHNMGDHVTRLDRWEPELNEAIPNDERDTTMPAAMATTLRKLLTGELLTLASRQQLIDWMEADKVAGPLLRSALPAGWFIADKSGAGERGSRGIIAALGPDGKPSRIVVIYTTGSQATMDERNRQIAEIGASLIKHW
VIM-2 inh conf = confirmation of P. aeruginosa VIM-2 metallo-beta-lactamase inhibitors | AID 2187 | 1,300 tested, 96% active | inhibition, % at 5.6 µM | purified VIM-2, nitrocefin hydrolysis, epi-absorbance | shares compounds with VIM-2 inh;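 active = inhibition of the VIM-2 beta-lactamase enzyme above about 11% from the earlier first-round screen, limit read from the data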;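 also: 0% = VIM-2 with DMSO and 100% = buffer wells without enzyme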
* marks the source's active call; other numbers are inactive results.

`CO[C@H]1CN(C)C(=O)c2cc(NC(=O)C3CC3)ccc2OC[C@H](C)N(CCc2ccccc2)C[C@H]1C` gave RAD54 inh -5.5.
`CC(Oc1ccc2c3c(c(=O)oc2c1)CCC3)C(=O)NCCCn1ccnc1` (stereo not given) gave DNA FID counter 1.1, IMP-1 inh-1 -1.9, VIM-2 inh 26.7*, PvdQ acylase -23.4, IMP-1 inh-2 -2.7, VIM-2 FRET inh -1.2, TEM-1 inh -6.4 and VIM-2 inh conf 39.4*.
For O=[N+]([O-])c1ccccc1/C=N/n1c(C(F)(F)F)n[nH]c1=S the results were DNA FID counter 6.6, IMP-1 inh-1 -2.8, VIM-2 inh 14.0*, PvdQ acylase -12.3, IMP-1 inh-2 -4.0, VIM-2 FRET inh 54.9*, TEM-1 inh -8.1 and VIM-2 inh conf 35.8*.
`O=C(NC1Cc2ccccc2C1)[C@H]1N[C@H]2c3ccc(C4=CCCC4)c(=O)n3C[C@H]2[C@@H]1CO` gave RAD54 inh -5.9.
For CO[C@@H]1CN(C)C(=O)c2ccc(NS(=O)(=O)c3ccccc3)cc2OC[C@@H](C)N(C)C[C@@H]1C the results were RAD54 inh -3.4.
For Fc1ccc(-c2n[nH]c(=S)n2Cc2ccccc2)cc1 the results were DNA FID counter -10.4, IMP-1 inh-1 -3.5, VIM-2 inh 2.7, PvdQ acylase 1.5 and RAD54 inh 1.3.
`C[C@@H]1CN([C@@H](C)CO)C(=O)c2cc(NC(=O)c3ccncc3)ccc2O[C@@H](C)CCCCO[C@@H]1CN(C)C(=O)Nc1cccc2ccccc12` gave RAD54 inh -15.3.
`CC(=O)N/N=C/c1cc(C(C)C)cc(/C=N/NC(C)=O)c1O` gave DNA FID counter -6.7, IMP-1 inh-1 0.3, VIM-2 inh 34.0*, PvdQ acylase -7.9, IMP-1 inh-2 -0.5, VIM-2 FRET inh 12.4, TEM-1 inh -2.4 and VIM-2 inh conf 47.5*.
O=C(CSc1nnc(NC(=O)c2c(F)cccc2F)s1)NCc1ccco1 was read as PvdQ acylase -16.8 and RAD54 inh 6.6.
`COc1ccccc1C(=O)Nc1nnc(SCC(=O)NCc2ccco2)s1` gave DNA FID counter -14.3, IMP-1 inh-1 -2.4, VIM-2 inh 46.4*, PvdQ acylase 1.9, RAD54 inh -3.4, IMP-1 inh-2 -2.4, VIM-2 FRET inh 70.2*, TEM-1 inh -6.1 and VIM-2 inh conf 52.6*.
Screening O=S(=O)(c1ccc(N2CCC(c3ccc(Cl)cc3)=N2)cc1)N(CCO)CCO returned DNA FID counter -22.2, IMP-1 inh-1 -1.1, VIM-2 inh -0.1, PvdQ acylase -28.5 and RAD54 inh 2.0.
For COCCCNC1=C(Cl)C(=O)c2ccccc2C1=O the results were DNA FID counter 7.7, IMP-1 inh-1 -1.8, VIM-2 inh 4.9, PvdQ acylase -15.6 and RAD54 inh 5.4.
For CCC(C)Nc1cc(C)c(C#N)c2nc3ccccc3n12 (stereo not given) the results were DNA FID counter -26.6, IMP-1 inh-1 -3.7, VIM-2 inh 28.0*, PvdQ acylase -17.8, RAD54 inh 11.8, IMP-1 inh-2 -3.7, VIM-2 FRET inh -12.2, TEM-1 inh -7.7 and VIM-2 inh conf 37.5*.
Screening COC(=O)C[C@H]1C[C@@H]2c3cc(NC(=O)Nc4ccc(C(F)(F)F)cc4)ccc3O[C@@H]2[C@@H](CO)O1 returned RAD54 inh 6.2.
Screening CC1CCN(CC(=O)n2c3c(c4ccccc42)CCCC3)CC1 returned DNA FID counter 10.0, IMP-1 inh-1 0.4, VIM-2 inh 18.4*, PvdQ acylase 11.0, RAD54 inh 8.1, IMP-1 inh-2 -3.0, VIM-2 FRET inh 8.8, TEM-1 inh -6.3 and VIM-2 inh conf 6.0.
